Several values for one entry are separate records, joined by “and”; a condition that tells them apart may be missing. Identical values can stand only once. Entries after “also recorded” stand apart in the source; their conditions may differ.
Tests used:
HCMV (AD169) = test: Antiviral CPE assay, HCMV AD169; type: cell-based, human cytomegalovirus; conditions: CC50/EC50
HSV1 (E-377) = test: microbe, parasite or virus in culture; type: cell-based, herpesvirus 1 (HSV-1)
BK virus (Gardner) = test: Antiviral qPCR assay, BK virus; type: cell-based; conditions: CC50/EC50
HHV-6B (Z29) = test: Antiviral qPCR assay, HHV-6B; type: cell-based, human herpes virus-6B; conditions: for SI HHV-6B (Z29): CC50/EC50; for EC50: Homo sapiens, MOLT-3, 168 h, read-out: EC50 HHV-6B (Z29)
ADV5 (Adenoid 75) = test: Antiviral CPE assay, ADV5; type: cell-based, adenovirus (AdV-5); conditions: CC50/EC50
HSV2 (G) = test: microbe, parasite or virus in culture; type: cell-based, herpesvirus 2 (HSV-2)
EBV (Akata) = test: Antiviral qPCR assay, EBV; type: cell-based, Epstein–Barr virus; conditions: for SI EBV (Akata): CC50/EC50; for EC50: human gammaherpesvirus 4, Akata, 72 h, read-out: EC50 EBV (Akata)
[1] = cited from earlier work
[2] = Metabolic stability in rat hepatocytes; type: in vitro ADME
Procedure, shortened: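 In hepatocyte stability, compound at 1 μM was incubated in duplicate with 0.5 × 10^6 cells/mL at 37 °C. Samples were taken over 2 h and quenched and precipitated with ice-cold methanol (1:1). The soluble fraction was analysed by LC–MS/MS.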

MCMV (Smith) = test: Antiviral qPCR assay, MCMV in MEF cells; type: cell-based, murine cytomegalovirus; conditions: CC50/EC50
[3] = Oral pharmacokinetics and biodistribution in mice; type: in vivo, male CFW mice
[4] = PK in mice after a single intravenous dose; type: in vivo; conditions: mouse, plasma, 1 mg/kg
[5] = test system: human foreskin fibroblast (HFF) cells; test: Intracellular conversion to CDV-PP, HFF model; type: cell-based; conditions: 30 nM, 72 h
Procedure, shortened: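 Primary HFF cells (passage ≤10) were seeded at 6 × 10^6 per T-75 flask for 24 h. They were exposed in triplicate to 30 nM compound or vehicle in DMEM/2% FBS at 37 °C, 5% CO2 for 72 h, after preincubating the dosing solutions 24 h at 37 °C. Half the flasks were counted. The rest were rinsed in chilled saline and lysed in methanol:water 70:30. Prodrug, CDV and CDV-PP were measured by LC–MS/MS (5–2000 nM qualified range). Results are mean ± SD.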

HHV-8 (BCBL-1) = test: Antiviral qPCR assay, HHV-8; type: cell-based, human herpes virus 8; conditions: for SI HHV-8 (BCBL-1): CC50/EC50; for EC50: Homo sapiens, BCBL1, 168 h, read-out: EC50 HHV-8 (BCBL-1)
JC virus (MAD-4) = test: Antiviral qPCR assay, JC virus; type: cell-based; conditions: for SI JC virus (MAD-4): CC50/EC50; for EC50: JC polyomavirus, COS-7, 168 h, read-out: EC50 JC virus (MAD-4)
VZV (Ellen) = test: microbe, parasite or virus in culture; type: cell-based, varicella-zoster virus
[6] = test system: human adenovirus type 6 (AdV 6), strain tonsil 99 (HAdV-C6); test: Hamster model of AdV; type: in vivo, immunosuppressed male Syrian hamsters; conditions: IP, 37 mg/kg induction then 20 mg/kg three times weekly
Procedure, shortened: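 Male Syrian hamsters were immunosuppressed with IP cyclophosphamide (140 mg/kg induction, then 100 mg/kg). They received IV 3 × 10^10 pfu/kg AdV 6. There were 7 groups (n = 15), including uninfected vehicle and drug-only (1 mg/kg PO QD) controls. Test compound was given at 0.1, 0.3 or 1 mg/kg, and CDV IP (37, then 20 mg/kg thrice weekly) from day −1. Animals were weighed and observed daily. Liver TCID50 (HEK-293) was taken day 5, with serum transaminases. Survival was compared by log-rank and weight by mixed-effect analysis.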

HCMV = conditions: read-out: EC50 against CMV; cited from earlier work
HCMV (GDG^RK17) = test: Antiviral assay, HCMV GDGRK17; type: cell-based, human cytomegalovirus; conditions: CC50/EC50; single replicate
HSV-2 = conditions: read-out: EC50 against HSV-2; published data ref 42; cited from earlier work
VZV = conditions: read-out: EC50 against VZV; published data ref 42; cited from earlier work
vaccinia (Copenhagen) = test: microbe, parasite or virus in culture; type: cell-based
HSV-1 = conditions: read-out: EC50 against HSV-1; published data ref 42; cited from earlier work
[7] = equimolar oral doses, BCV vs NPP-669

Structure (SMILES): CCCCCCCCCCCCCCCCOCCCOP(=O)(O)CO[C@H](CO)Cn1ccc(N)nc1=O [BCV, brincidofovir]
- SI HCMV (AD169) (HCMV (AD169)): 540
- SI HSV1 (E-377) (HSV1 (E-377); CC50/EC50): >33
- EC50 (HSV1 (E-377); Human alphaherpesvirus 1, HFF, read-out: EC50 HSV1 (E-377)): 30 ± 20 nM
- SI BK virus (Gardner) (BK virus (Gardner)): 180
- SI HHV-6B (Z29) (HHV-6B (Z29)): 16
- EC50 (HHV-6B (Z29)): 30 ± 20 nM
- SI ADV5 (Adenoid 75) (ADV5 (Adenoid 75)): 46
- SI HSV2 (G) (HSV2 (G); CC50/EC50): >50
- EC50 (HSV2 (G); Human alphaherpesvirus 2, HFF, read-out: EC50 HSV2 (G)): 20 ± 10 nM
- SI EBV (Akata) (EBV (Akata)): >11
- EC50 (EBV (Akata)): 90 ± 90 nM
- GI toxicity ([1]; daily doses at 10 mg/kg ref 36): GI toxicity was noted
- NOAEL ([1]; twice weekly, in rats over 13 weeks ref 36): 15 mg/kg
- half-life at 1 μM [2]: 2.37 h
- hepatocyte CLint at 1 μM [2]: 9.73 µL/min/1e6 cells
- SI MCMV (Smith) (MCMV (Smith)): >244
- prodrug exposure in liver tissue [3, 7]: significantly higher levels than NPP-669
- prodrug levels in intestinal tissue [3, 7]: retained at substantially higher levels than NPP-669 in the intestinal tissue
- plasma levels over 24 h ([3]; single oral dose, NPP-669 30 mg/kg, BCV equimolar (26 mg/kg)): > 0.003 μM and > 2 ng/mL
- AUC [4]: 171 ng·h/mL
- Cmax [4]: 491 ng/mL
- Vd [4]: 3.7 L/kg
- clearance [4]: 122 mL/min/kg
- half-life [4]: 0.4 h
- intracellular pro-drug level [5]: highest levels of intracellular pro-drug
- SI HHV-8 (BCBL-1) (HHV-8 (BCBL-1)): 690
- EC50 (HHV-8 (BCBL-1)): 1 nM
- SI JC virus (MAD-4) (JC virus (MAD-4)): >3
- EC50 (JC virus (MAD-4)): 350 ± 260 nM
- SI VZV (Ellen) (VZV (Ellen); CC50/EC50): 114
- EC50 (VZV (Ellen); Human alphaherpesvirus 3, HFF, read-out: EC50 VZV (Ellen)): 5 ± 5 nM

Structure (SMILES): Nc1ccn(C[C@@H](CO)OCP(=O)(O)O)c(=O)n1 [CDV, cidofovir]
- toxicity of the dose needed for antiviral efficacy [6]: low-grade toxicity; also recorded: toxic dose
- EC50 (HCMV): ~1000 nM
- SI HCMV (GDG^RK17) (HCMV (GDG^RK17)): >1034
- SI BK virus (Gardner) (BK virus (Gardner)): >26
- SI HHV-6B (Z29) (HHV-6B (Z29)): 10
- EC50 (HHV-6B (Z29)): 7090 ± 3590 nM
- SI ADV5 (Adenoid 75) (ADV5 (Adenoid 75)): >23
- SI EBV (Akata) (EBV (Akata)): >10
- EC50 (EBV (Akata)): 10100 ± 3440 nM
- EC50 (HSV-2): 5000 to 6000 nM
- EC50 (VZV): 500 nM
- SI vaccinia (Copenhagen) (vaccinia (Copenhagen)): >10
- EC50 (vaccinia (Copenhagen); Orthopoxvirus vaccinia, HFF, read-out: EC50 vaccinia (Copenhagen)): 14600 nM
- intracellular levels of CDV or CDV-PP ([5]; below the detection limit): ≤ 10 ng/mL
- EC50 (HSV-1): 3000 to 5000 nM
- SI HHV-8 (BCBL-1) (HHV-8 (BCBL-1)): >67
- EC50 (HHV-8 (BCBL-1)): 1500 ± 700 nM
- SI JC virus (MAD-4) (JC virus (MAD-4)): >8
- EC50 (JC virus (MAD-4)): 18400 ± 16000 nM

Structure (SMILES): Nc1nc(O)c2ncn(COC(CO)CO)c2n1 [ganciclovir]
- SI HCMV (AD169) (HCMV (AD169)): >92
- SI MCMV (Smith) (MCMV (Smith)): >19

Source: publication PMC9811456 (Molecular Pharmaceutics, 2022)
